Data published in article PMC3428732 (Analytical chemistry, 2012).
Square brackets hold non-standard residues; d marks the D form. Peptide text beside a SMILES is read from it. * marks the point of attachment. 6FAM = O=C1OC2(c3ccc(O)cc3Oc3cc(O)ccc32)c2cc(C(=O)*)ccc21; Phe(F5) = N[C@@H](Cc1c(F)c(F)c(F)c(F)c1F)C(=O)O; NMeR = CN[C@@H](CCCNC(=N)N)C(=O)O; NMeF = CN[C@@H](Cc1ccccc1)C(=O)O; βAla = NCCC(=O)O

Experiments:
[1] = Peptide degradation in a HeLa cytosolic lysate; type: in vitro ADME, human; conditions: for half-life at 1 μM: human, HeLa cytosolic lysate
Summary of the method: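 Fluorescein-labelled peptide (1 μM) incubated at 37 °C with HeLa or LNCaP cytosolic lysate (3 mg mL⁻¹ total protein). Aliquots were quenched with HCl to 100 mM final; the 0 min point was acidified before peptide addition. Products were separated by CE-LIF, and fragments were identified by spiking in 250 nM standards. Initial rates were taken from the 0 and 5 min points, normalised to cytosolic protein (zmol pg⁻¹ s⁻¹). Triplicates used different lysates; mean ± SD.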

[2] = tested on: PKB activity in single LNCaP cells; experiment: Peptide phosphorylation in single LNCaP cells; type: cell-based, human; conditions: LNCaP cells pre-incubated with 500 nM wortmannin (10 min), then loaded with VI-B, 5 min; n = 10
PKBα kinase = PKBα kinase (Homo sapiens, UniProt P31749); experiment: in vitro kinase assay with purified PKBα; type: biochemical
Chain of PKBα kinase (P31749 whole entry): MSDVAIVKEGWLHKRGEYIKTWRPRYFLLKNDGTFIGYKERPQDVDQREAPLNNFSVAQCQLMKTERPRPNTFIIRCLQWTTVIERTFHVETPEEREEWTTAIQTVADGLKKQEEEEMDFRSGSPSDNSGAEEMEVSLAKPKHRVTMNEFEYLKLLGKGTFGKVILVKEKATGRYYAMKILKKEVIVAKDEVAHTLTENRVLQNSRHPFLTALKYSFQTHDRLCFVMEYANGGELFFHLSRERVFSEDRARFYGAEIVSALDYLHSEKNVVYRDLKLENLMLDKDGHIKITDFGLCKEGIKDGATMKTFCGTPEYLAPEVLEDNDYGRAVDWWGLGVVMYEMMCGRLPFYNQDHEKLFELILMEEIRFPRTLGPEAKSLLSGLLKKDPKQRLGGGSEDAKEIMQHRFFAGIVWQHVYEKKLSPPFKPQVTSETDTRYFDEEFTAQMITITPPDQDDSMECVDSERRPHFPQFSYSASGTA
Summary of the method: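 Active purified PKBα (6 nM) with N-terminally fluorescein-labelled peptide substrate (25 μM) at 30 °C. Buffer: 8 mM MOPS pH 7.0, 0.2 mM EDTA, 4 mM MgCl₂, 1 mM ATP. Aliquots were removed over time and stopped by heating at 90 °C for 4 min. Phosphorylation was quantified by CE-LIF. Triplicates used different enzyme aliquots on different days; mean ± SD.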

C[C@H](NC(=O)[C@H](Cc1ccccc1)NC(=O)[C@@H](NC(=O)[C@@H](C)NC(=O)[C@H](C)NC(=O)[C@H](CCCNC(=N)N)N(C)C(=O)[C@@H]1CCCN1C(=O)[C@H](CCCNC(=N)N)NC(=O)CNC(=O)c1ccc2c(c1)C1(OC2=O)c2ccc(O)cc2Oc2cc(O)ccc21)[C@@H](C)O)C(=O)N[C@@H](CCC(=O)O)C(=O)NCC(N)=O [IV-B, 6FAM-GRP-MeArg-A-DAla-TFAEG] (6FAM-GRP[NMeR]A[dA]TFAEG-NH2)
half-life at 1 μM [1]: 32 min

C[C@H](NC(=O)[C@H](Cc1ccccc1)NC(=O)[C@@H](NC(=O)CCNC(=O)[C@H](C)NC(=O)[C@H](CCCNC(=N)N)N(C)C(=O)[C@@H]1CCCN1C(=O)[C@H](CCCNC(=N)N)NC(=O)CNC(=O)c1ccc2c(c1)C1(OC2=O)c2ccc(O)cc2Oc2cc(O)ccc21)[C@@H](C)O)C(=O)N[C@@H](CCC(=O)O)C(=O)NCC(N)=O [IV-A, 6FAM-GRP-MeArg-A-βAla-TFAEG] (6FAM-GRP[NMeR]A[βAla]TFAEG-NH2)
half-life at 1 μM [1]: 14 min

C[C@H](NC(=O)[C@H](Cc1c(F)c(F)c(F)c(F)c1F)NC(=O)[C@@H](NC(=O)[C@H](Cc1ccccc1)NC(=O)[C@H](C)NC(=O)[C@H](CCCNC(=N)N)N(C)C(=O)[C@@H]1CCCN1C(=O)[C@H](CCCNC(=N)N)NC(=O)CNC(=O)c1ccc2c(c1)C1(OC2=O)c2ccc(O)cc2Oc2cc(O)ccc21)[C@@H](C)O)C(=O)N[C@@H](CCC(=O)O)C(=O)NCC(N)=O [V-A, 6FAM-GRP-MeArg-AFT-Phe(F5)-AEG] (6FAM-GRP[NMeR]AFT[Phe(F5)]AEG-NH2)
half-life at 1 μM [1]: 88 min

COC[C@H]1OC(=O)c2coc3c2[C@@]1(C)C1=C(C3=O)[C@@H]2CCC(=O)[C@@]2(C)C[C@H]1OC(C)=O [wortmannin, Wortmannin]
formation of phosphorylated product of VI-B [2]: 13% ± 12%

C[C@H](NC(=O)[C@H](Cc1ccccc1)NC(=O)[C@@H](NC(=O)[C@H](Cc1ccccc1)N(C)C(=O)[C@H](C)NC(=O)[C@H](CCCNC(=N)N)N(C)C(=O)[C@@H]1CCCN1C(=O)[C@H](CCCNC(=N)N)NC(=O)CNC(=O)c1ccc2c(c1)C1(OC2=O)c2ccc(O)cc2Oc2cc(O)ccc21)[C@@H](C)O)C(=O)N[C@@H](CCC(=O)O)C(=O)NCC(N)=O [IV-E, 6FAM-GRP-MeArg-A-MePhe-TFAEG] (6FAM-GRP[NMeR]A[NMeF]TFAEG-NH2)
half-life at 1 μM [1]: 2 min

C[C@H](NC(=O)[C@H](CCCNC(=N)N)N(C)C(=O)[C@@H]1CCCN1C(=O)[C@H](CCCNC(=N)N)NC(=O)CNC(=O)c1ccc2c(c1)C1(OC2=O)c2ccc(O)cc2Oc2cc(O)ccc21)C(=O)N[C@@H](Cc1ccccc1)C(=O)N[C@H](C(=O)N[C@@H](Cc1ccccc1)C(=O)N[C@H](C)C(=O)N[C@@H](CCC(=O)O)C(=O)NCC(N)=O)[C@@H](C)O [V-B, 6FAM-GRP-MeArg-AFTF-DAla-EG] (6FAM-GRP[NMeR]AFTF[dA]EG-NH2)
fold greater t1/2 than peptide IV-D ([1]; HeLa lysate): over 60 X
half-life at 1 μM [1]: 895 min

C[C@H](NC(=O)[C@H](C)NC(=O)[C@H](CCCNC(=N)N)N(C)C(=O)[C@@H]1CCCN1C(=O)[C@H](CCCNC(=N)N)NC(=O)CNC(=O)c1ccc2c(c1)C1(OC2=O)c2ccc(O)cc2Oc2cc(O)ccc21)C(=O)N[C@H](C(=O)N[C@@H](Cc1ccccc1)C(=O)N[C@@H](C)C(=O)N[C@@H](CCC(=O)O)C(=O)NCC(N)=O)[C@@H](C)O [III-B, 6FAM-GRP-MeArg-AATFAEG] (6FAM-GRP[NMeR]AATFAEG-NH2)
fold longer t50%P than peptide I (PKBα kinase): more than 50 X
6-residue fragment (alanine-threonine bond hydrolysis), % of all peptide present ([1]; HeLa lysate, within 15 min): 92%
half-life at 1 μM [1]: 2 min

C[C@H](NC(=O)[C@H](C)NC(=O)[C@@H](CCCNC(=N)N)NC(=O)[C@@H]1CCCN1C(=O)[C@H](CCCNC(=N)N)NC(=O)CNC(=O)c1ccc2c(c1)C1(OC2=O)c2ccc(O)cc2Oc2cc(O)ccc21)C(=O)N[C@H](C(=O)N[C@@H](Cc1ccccc1)C(=O)N[C@@H](C)C(=O)N[C@@H](CCC(=O)O)C(=O)NCC(N)=O)[C@@H](C)O [III-D, 6FAM-GRP-DArg-AATFAEG] (6FAM-GRP[dR]AATFAEG-NH2)
half-life at 1 μM [1]: 17 min

C[C@H](NC(=O)[C@H](Cc1ccccc1)NC(=O)[C@@H](NC(=O)[C@H](Cc1ccccc1)NC(=O)[C@H](C)NC(=O)[C@H](CCCNC(=N)N)N(C)C(=O)[C@@H]1CCCN1C(=O)[C@H](CCCNC(=N)N)NC(=O)CNC(=O)c1ccc2c(c1)C1(OC2=O)c2ccc(O)cc2Oc2cc(O)ccc21)[C@@H](C)O)C(=O)N[C@@H](CCC(=O)O)C(=O)NCC(N)=O [IV-D, 6FAM-GRP-MeArg-A-FTFAEG] (6FAM-GRP[NMeR]AFTFAEG-NH2)
fold faster t50%P than peptide III-B (PKBα kinase): over 30 X
half-life at 1 μM [1]: 14 min

C[C@H](NC(=O)[C@H](Cc1ccccc1)NC(=O)[C@@H](NC(=O)[C@H](CCC(=O)O)NC(=O)[C@H](C)NC(=O)[C@H](CCCNC(=N)N)N(C)C(=O)[C@@H]1CCCN1C(=O)[C@H](CCCNC(=N)N)NC(=O)CNC(=O)c1ccc2c(c1)C1(OC2=O)c2ccc(O)cc2Oc2cc(O)ccc21)[C@@H](C)O)C(=O)N[C@@H](CCC(=O)O)C(=O)NCC(N)=O [IV-C, 6FAM-GRP-MeArg-A-Glu-TFAEG] (6FAM-GRP[NMeR]AETFAEG-NH2)
half-life at 1 μM [1]: 37 min
